From ChEMBL document CHEMBL4017510, “Nitazoxanide Analogs Require Nitroreduction for Antimicrobial Activity in Mycobacterium smegmatis” (J Med Chem, 2017)
pIC50: −log10 of the molar value. In brackets after ≈: the same amount, converted by molar mass. Activity calls are given as the source filed them.

Columns and labels:
Vero = test: Cytotoxicity against African green monkey Vero cells; assay type: cell-based; conditions: Chlorocebus sabaeus
[1] = tested on: Mycolicibacterium smegmatis; test: Antibacterial activity against Mycobacterium smegmatis harboring 126E6 mutant measured after 24 hrs by resazurin microdilution assay; assay type: functional
Method in brief: (§1)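 Two-fold drug dilutions in 96-well plates with species-appropriate medium. Each well receives an inoculum of about 1 × 10^3 UFC. Each plate has a no-drug growth control and a no-bacteria medium control. Resazurin is added to 0.003% final. Incubation time and temperature vary by species. MIC is the lowest concentration preventing the blue-to-pink (resorufin) colour change.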

[2] = tested on: Mycobacterium tuberculosis; test: Antibacterial activity against Mycobacterium tuberculosis H37Rv after 7 days by resazurin microdilution assay; assay type: functional; conditions: 168 h; method in brief: as §1
Mycolicibacterium aurum [3] = test: Antibacterial activity against Mycobacterium aurum after overnight incubation by resazurin microdilution assay; assay type: functional
Method in brief: (§2)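 Mycobacteria were cultured in Middlebrook 7H9 with ADC and glycerol, at 32 °C for M. marinum (4 days) or with overnight incubation for M. aurum. Resazurin microdilution used 2-fold dilutions and about 1 × 10^3 UFC per well, with growth and medium controls. Resazurin 0.003% final. MIC defined as the lowest concentration preventing the blue-to-pink change.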

Mycobacterium marinum = test: Antibacterial activity against Mycobacterium marinum after 4 days by resazurin microdilution assay; assay type: functional; conditions: 96 h; method in brief: as §2
[4] = tested on: Mycolicibacterium smegmatis; test: Antibacterial activity against Mycobacterium smegmatis MC2 155 by resazurin microdilution assay; assay type: functional; conditions: str. MC2 155; method in brief: as §1
Mycobacterium avium = test: Antibacterial activity against Mycobacterium avium after 7 days by resazurin microdilution assay; assay type: functional; conditions: 168 h; method in brief: as §1
Escherichia coli = test: Antibacterial activity against Escherichia coli after 6 hrs by resazurin microdilution assay; assay type: functional
Method in brief: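 Clinical isolate of E. coli in Mueller−Hinton broth at 37 °C, 6 h incubation. Two-fold dilution series in 96-well plates with about 1 × 10^3 UFC per well. Growth and medium-only controls were run. Resazurin at 0.003% final. MIC taken as the lowest concentration blocking reduction of resazurin (blue) to resorufin (pink).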

Streptococcus agalactiae = test: Antibacterial activity against Streptococcus agalactiae NEM316 by resazurin microdilution assay; assay type: functional
Method in brief: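 S. agalactiae NEM316 in Todd−Hewitt broth at 37 °C. Compounds were tested as 2-fold dilutions in 96 wells with an inoculum of about 1 × 10^3 UFC per well. Controls without antibiotic or without bacteria were included. Resazurin 0.003% final. MIC was the lowest concentration preventing the color change from blue to pink.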

Staphylococcus aureus = test: Antibacterial activity against Staphylococcus aureus by resazurin microdilution assay; assay type: functional
Method in brief: (§3)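 Clinical isolates were grown at 37 °C in Mueller−Hinton broth. Two-fold dilutions were made in 96-well plates and inoculated with about 1 × 10^3 UFC per well. Growth controls (no antibiotic) and medium controls (no bacteria) were included. Resazurin was added to 0.003% final. MIC was the lowest concentration that prevented the blue-to-pink color change.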

Pseudomonas aeruginosa = test: Antibacterial activity against Pseudomonas aeruginosa by resazurin microdilution assay; assay type: functional; method in brief: as §3
Klebsiella aerogenes = test: Antibacterial activity against Enterobacter aerogenes by resazurin microdilution assay; assay type: functional; method in brief: as §3
Klebsiella pneumoniae = test: Antibacterial activity against Klebsiella pneumoniae by resazurin microdilution assay; assay type: functional; method in brief: as §3
[5] = Drug metabolism in Mycobacterium smegmatis 126E6 assessed as NfnB-mediated hydroxyl […] formation after 3 hrs by LC-MS/MS analysis; assay type: ADME; conditions: mycolicibacterium smegmatis
Method in brief: (§4)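 M. smegmatis wild type or transposon mutant 126E6 was grown in 7H9 to OD600 0.6 at 37 °C. 5 mL aliquots received 0.3 mg of compound or none and were incubated 3 h. Cultures were sonicated, cleared and filtered (0.45 μm), then mixed with acetonitrile/methanol/water. Analysis was aqueous normal-phase LC with ESI QTOF, reported as ion counts per mL, including the hydroxylamine intermediate (m/z 372.0012).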

Mycolicibacterium aurum [6] = test: Growth inhibition of Mycobacterium aurum at 0.4 uM after overnight incubation by resazurin microdilution assay relative to control; assay type: functional; conditions: read-out: GI
Method in brief: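 Single-concentration screen at 0.15 μg/mL (average 0.4 μM). M. aurum (20-fold dilution of an OD600 0.2–0.3 culture) was grown in 7H9 with 0.1% casitone, 0.5% glycerol, OADC and 0.002% resazurin for 18 h at 37 °C. Read-out was ΔOD (OD570 − OD604). Percent viability was normalized to DMSO (100%) and kanamycin (0%) controls.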

[7] = tested on: Mycolicibacterium smegmatis; test: Antibacterial activity against Mycobacterium smegmatis harboring 126E6 mutant at 51.6 uM measured after 24 hrs by resazurin microdilution assay; assay type: functional
Method in brief: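 Hypersensitivity screen of the M. smegmatis Tn611 transposon mutant collection. Wells receive 2 μL from each mutant in Middlebrook 7H9 with ADC, 0.05% Tween 80, kanamycin and PANTA, with compound at 20 μg/mL final. Drug-free plates serve as growth controls. Plates are incubated 48 h at 37 °C, with resazurin (0.003% final) added at 24 h. Clones failing to grow are scored.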

[8] = tested on: Mycolicibacterium smegmatis; test: Drug metabolism in Mycobacterium smegmatis assessed as hydroxyl […] formation after 3 hrs by LC-MS/MS analysis; assay type: ADME; method in brief: as §4

Structure (SMILES) | pIC50 (Vero) | MIC [1] [µM] | MIC [2] [µM] | MIC (Mycolicibacterium aurum [3]) [µM] | MIC (Mycobacterium marinum) [µM] | MIC [4] [µM] | MIC (Mycobacterium avium) [µM] | MIC (Escherichia coli) [µM] | MIC (Streptococcus agalactiae) [µM] | MIC (Staphylococcus aureus) [µM] | MIC (Pseudomonas aeruginosa) [µM] | MIC (Klebsiella aerogenes) [µM] | MIC (Klebsiella pneumoniae) [µM] | Drug metabolism [5] | inhibition of growth at 0.4 µM (Mycolicibacterium aurum [6]) [%] | Activity [7] | Drug metabolism [8]
CCCOc1ccc(C(=O)Nc2ncc([N+](=O)[O-])s2)cc1Br | < 4.00 | 10.1 (≈ 3.9 µg/mL) | 77.6 (≈ 30 µg/mL) | 1 (≈ 0.386 µg/mL) | 4.03 (≈ 1.56 µg/mL) | > 129 | 77.7 (≈ 30 µg/mL) | > 129 | > 129 | 2.33 (≈ 0.9 µg/mL) | > 129 | > 129 | > 129 | Metabolite_Detected | > 40 | Active | Metabolite_Notdetected
O=C(Nc1ncc([N+](=O)[O-])s1)c1ccc(Cl)cc1Cl | < 4.00 | 18.6 (≈ 5.92 µg/mL) | 78.5 (≈ 25 µg/mL) | 2.45 (≈ 0.779 µg/mL) | 18.8 (≈ 5.98 µg/mL) | 78.5 (≈ 25 µg/mL) | 46.6 (≈ 14.8 µg/mL) | > 93 | > 93 | 6.2 (≈ 1.97 µg/mL) | 93 (≈ 29.6 µg/mL) | > 93 | > 93 |  | > 40 |  | 
O=C(Nc1ncc([N+](=O)[O-])s1)c1ccccc1OC(F)(F)F |  | 19.6 (≈ 6.53 µg/mL) | 75 (≈ 25 µg/mL) | 4.65 (≈ 1.55 µg/mL) | 9 (≈ 3 µg/mL) | 75 (≈ 25 µg/mL) | 11.7 (≈ 3.9 µg/mL) | > 93.6 | > 93.6 | 48.8 (≈ 16.3 µg/mL) | 93.6 (≈ 31.2 µg/mL) | > 93.6 | > 93.6 |  | > 40 |  | 
